Data reported in ChEMBL document CHEMBL1137696, “Preparation and in vitro evaluation of benzylsulfanyl benzoxazole derivatives as potential antituberculosis agents” (2009).
Values after ≈ are worked out from the molar mass of the structure shown.

Key:
Format in all cases: functional
[1] = tested on: Mycobacterium tuberculosis; experiment: Antimycobacterial activity against Mycobacterium tuberculosis CNCTC My 331/88 after 14 days by micromethod; settings: CNCTC My 331/88, 336 h
Outline: (§1)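 MIC by micromethod in Šula semisynthetic medium. Compounds added as DMSO solutions at 1000, 500, 250, 125, 62, 32, 16, 8, 4 and 2 µmol/L. Incubated at 37 °C and read at 14 and 21 days. MIC taken as the lowest concentration that inhibited mycobacterial growth, expressed in µmol/L. INH run as standard. Strains from CNCTC.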

[2] = tested on: Mycobacterium tuberculosis; experiment: Antimycobacterial activity against Mycobacterium tuberculosis CNCTC My 331/88 after 21 days by micromethod; settings: CNCTC My 331/88, 504 h; outline: as §1
Mycobacterium kansasii [3] = experiment: Antimycobacterial activity against Mycobacterium kansasii CNCTC My 235/80 after 7 days by micromethod; settings: CNCTC My 235/80, 168 h
Outline: (§2)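 Micromethod MIC in Šula semisynthetic medium, with compounds added as DMSO solutions at 1000, 500, 250, 125, 62, 32, 16, 8, 4 and 2 µmol/L. Cultures were incubated at 37 °C, and M. kansasii was read at 7, 14 and 21 days. MIC is the lowest concentration at which mycobacterial growth was inhibited. INH served as standard. Strain 6509/96 was a clinical isolate.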

Mycobacterium kansasii [4] = experiment: Antimycobacterial activity against Mycobacterium kansasii CNCTC My 235/80 after 14 days by micromethod; settings: CNCTC My 235/80, 336 h; outline: as §2
Mycobacterium kansasii [5] = experiment: Antimycobacterial activity against Mycobacterium kansasii CNCTC My 235/80 after 21 days by micromethod; settings: CNCTC My 235/80, 504 h; outline: as §2
Mycobacterium kansasii [6] = experiment: Antimycobacterial activity against Mycobacterium kansasii 6509/96 after 7 days by micromethod; settings: 6509/96, 168 h; outline: as §2
Mycobacterium kansasii [7] = experiment: Antimycobacterial activity against Mycobacterium kansasii 6509/96 after 14 days by micromethod; settings: 6509/96, 336 h; outline: as §2
Mycobacterium kansasii [8] = experiment: Antimycobacterial activity against Mycobacterium kansasii 6509/96 after 21 days by micromethod; settings: 6509/96, 504 h; outline: as §2
Mycobacterium avium [9] = experiment: Antimycobacterial activity against Mycobacterium avium CNCTC My 330/88 after 14 days by micromethod; settings: CNCTC My 330/88, 336 h; outline: as §1
Mycobacterium avium [10] = experiment: Antimycobacterial activity against Mycobacterium avium CNCTC My 330/88 after 21 days by micromethod; settings: CNCTC My 330/88, 504 h; outline: as §1
K562 = experiment: Growth inhibition of human K562 cells
Outline: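 K-562 suspension cultures in microplates were exposed to 10 concentrations of compound. Each well was diluted 1:50 in CASYTON and counted with a CASY 1 electronic cell analyzer (150 µm aperture), using the mean of three successive 0.4 mL counts. GI50 is the point where the concentration-response curve of cell counts/mL relative to control crosses the 50% line.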

L929 = experiment: Growth inhibition of mouse L929 cells
Outline: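 Antiproliferative assay on adherent L-929 monolayers exposed to 10 concentrations of compound. Cells were fixed with glutaraldehyde, stained with 0.05% methylene blue for 15 min, washed, and the dye eluted with 0.33 N HCl. OD was read at 630 nm, and GI50 is the concentration giving 50% growth inhibition.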

HeLa = experiment: Cytotoxicity against human HeLa cells
Outline: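 Adherent HeLa monolayers were incubated with 10 concentrations of compound, then glutaraldehyde-fixed and stained with 0.05% methylene blue for 15 min. After gentle washing, the stain was eluted with 0.33 N HCl and absorbance read at 630 nm. CC50 is the concentration causing 50% cytotoxic (lytic) effect.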

## NNC(=O)c1ccncc1 [ISONIAZID]
[1]
  MIC: 0.5 µM (≈ 0.0686 µg/mL)
[2]
  MIC: 1 µM (≈ 0.137 µg/mL)
Mycobacterium kansasii [3]
  MIC: > 250 µM
Mycobacterium kansasii [4]
  MIC: > 250 µM
Mycobacterium kansasii [5]
  MIC: > 250 µM
Mycobacterium kansasii [6]
  MIC: 2 µM (≈ 0.274 µg/mL)
Mycobacterium kansasii [7]
  MIC: 2 µM (≈ 0.274 µg/mL)
Mycobacterium kansasii [8]
  MIC: 4 µM (≈ 0.549 µg/mL)
Mycobacterium avium [9]
  MIC: > 250 µM
Mycobacterium avium [10]
  MIC: > 250 µM

## Clc1ccc(CSc2nc3ccccc3o2)cc1Cl
[1]
  MIC: > 125 µM
[2]
  MIC: > 250 µM
Mycobacterium kansasii [3]
  MIC: 32 µM (≈ 9.93 µg/mL)
Mycobacterium kansasii [4]
  MIC: 62 µM (≈ 19.2 µg/mL)
Mycobacterium kansasii [5]
  MIC: 125 µM (≈ 38.8 µg/mL)
Mycobacterium kansasii [6]
  MIC: 62 µM (≈ 19.2 µg/mL)
Mycobacterium kansasii [7]
  MIC: 62 µM (≈ 19.2 µg/mL)
Mycobacterium kansasii [8]
  MIC: 125 µM (≈ 38.8 µg/mL)
Mycobacterium avium [9]
  MIC: 62 µM (≈ 19.2 µg/mL)
Mycobacterium avium [10]
  MIC: 62 µM (≈ 19.2 µg/mL)

## O=[N+]([O-])c1ccc(CSc2nc3ccccc3o2)c([N+](=O)[O-])c1
[1]
  MIC: 8 µM (≈ 2.65 µg/mL)
[2]
  MIC: 8 µM (≈ 2.65 µg/mL)
Mycobacterium kansasii [3]
  MIC: 4 µM (≈ 1.33 µg/mL)
Mycobacterium kansasii [4]
  MIC: 4 µM (≈ 1.33 µg/mL)
Mycobacterium kansasii [5]
  MIC: 4 µM (≈ 1.33 µg/mL)
Mycobacterium kansasii [6]
  MIC: 4 µM (≈ 1.33 µg/mL)
Mycobacterium kansasii [7]
  MIC: 8 µM (≈ 2.65 µg/mL)
Mycobacterium kansasii [8]
  MIC: 8 µM (≈ 2.65 µg/mL)
Mycobacterium avium [9]
  MIC: > 16 µM
Mycobacterium avium [10]
  MIC: > 32 µM
K562
  GI50: 10.4 mg/L (≈ 31.4 µM)
L929
  GI50: > 50 mg/L
HeLa
  CC50: 45.1 mg/L (≈ 136 µM)

## O=[N+]([O-])c1cccc(F)c1CSc1nc2ccccc2o1
[1]
  MIC: > 62 µM
[2]
  MIC: > 62 µM
Mycobacterium kansasii [3]
  MIC: > 32 µM
Mycobacterium kansasii [4]
  MIC: > 32 µM
Mycobacterium kansasii [5]
  MIC: > 32 µM
Mycobacterium kansasii [6]
  MIC: 32 µM (≈ 9.74 µg/mL)
Mycobacterium kansasii [7]
  MIC: > 32 µM
Mycobacterium kansasii [8]
  MIC: > 62 µM
Mycobacterium avium [9]
  MIC: 62 µM (≈ 18.9 µg/mL)
Mycobacterium avium [10]
  MIC: 125 µM (≈ 38 µg/mL)

## Fc1ccc(CSc2nc3ccccc3o2)cc1
[1]
  MIC: 250 µM (≈ 64.8 µg/mL)
[2]
  MIC: 500 µM (≈ 130 µg/mL)
Mycobacterium kansasii [3]
  MIC: 32 µM (≈ 8.3 µg/mL)
Mycobacterium kansasii [4]
  MIC: 62 µM (≈ 16.1 µg/mL)
Mycobacterium kansasii [5]
  MIC: 125 µM (≈ 32.4 µg/mL)
Mycobacterium kansasii [6]
  MIC: 62 µM (≈ 16.1 µg/mL)
Mycobacterium kansasii [7]
  MIC: 62 µM (≈ 16.1 µg/mL)
Mycobacterium kansasii [8]
  MIC: 125 µM (≈ 32.4 µg/mL)
Mycobacterium avium [9]
  MIC: 62 µM (≈ 16.1 µg/mL)
Mycobacterium avium [10]
  MIC: 62 µM (≈ 16.1 µg/mL)

## Clc1cccc(CSc2nc3ccccc3o2)c1
[1]
  MIC: 62 µM (≈ 17.1 µg/mL)
[2]
  MIC: 125 µM (≈ 34.5 µg/mL)
Mycobacterium kansasii [3]
  MIC: 32 µM (≈ 8.82 µg/mL)
Mycobacterium kansasii [4]
  MIC: 32 µM (≈ 8.82 µg/mL)
Mycobacterium kansasii [5]
  MIC: 62 µM (≈ 17.1 µg/mL)
Mycobacterium kansasii [6]
  MIC: 32 µM (≈ 8.82 µg/mL)
Mycobacterium kansasii [7]
  MIC: 32 µM (≈ 8.82 µg/mL)
Mycobacterium kansasii [8]
  MIC: 62 µM (≈ 17.1 µg/mL)
Mycobacterium avium [9]
  MIC: 32 µM (≈ 8.82 µg/mL)
Mycobacterium avium [10]
  MIC: 32 µM (≈ 8.82 µg/mL)

## Fc1cccc(Cl)c1CSc1nc2ccccc2o1
[1]
  MIC: 62 µM (≈ 18.2 µg/mL)
[2]
  MIC: 125 µM (≈ 36.7 µg/mL)
Mycobacterium kansasii [3]
  MIC: 32 µM (≈ 9.4 µg/mL)
Mycobacterium kansasii [4]
  MIC: 32 µM (≈ 9.4 µg/mL)
Mycobacterium kansasii [5]
  MIC: 62 µM (≈ 18.2 µg/mL)
Mycobacterium kansasii [6]
  MIC: 32 µM (≈ 9.4 µg/mL)
Mycobacterium kansasii [7]
  MIC: 32 µM (≈ 9.4 µg/mL)
Mycobacterium kansasii [8]
  MIC: 62 µM (≈ 18.2 µg/mL)
Mycobacterium avium [9]
  MIC: 62 µM (≈ 18.2 µg/mL)
Mycobacterium avium [10]
  MIC: 62 µM (≈ 18.2 µg/mL)
